Laboratory results: article PMC6831891 (Molecular Therapy. Nucleic Acids, 2019)

Key:
[1] = test system: S. pyogenes M49 strain 591; assay: Bacterial kill assay; assay type: cell-based, Streptococcus pyogenes; conditions: for Clearance six hours following treatment: 5 μM or 10 μM; for Clearance six hours following treatment / Reduction of CFU per milliliter / Reduction of bacterial counts by scPNA / Reduction of bacterial counts by scPNAs in kill assay: 6 h; for log CFU reduction: six hours following treatment; for Reduction of CFU per milliliter: concentration range 1 to 10 μM, n = 3; for Reduction of bacterial counts by scPNA: 10 μM scPNA, n = 5; for Reduction of bacterial counts by scPNAs in kill assay: up to 5 μM scPNA
Summary of the method: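 S. pyogenes overnight cultures diluted in PBS/BHI (7/2) to about 2 × 10^5 CFU/mL. Test compound added to 1–10 μM final, with water as mock. Incubated 6 h at 37°C while rotating at 7 rpm. Dilutions plated on THY agar, and CFU counted after overnight growth at 37°C under 5% CO2/20% O2. Initial screen used two biological replicates; later experiments used at least three.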

[2] = test system: S. pyogenes M1 strain AP1; assay: Bacterial kill assay, strain AP1; assay type: cell-based, Streptococcus pyogenes; conditions: 6 h (data not shown; Figure 3B cited)
Summary of the method: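 Overnight THY cultures (37°C, 5% CO2/20% O2) diluted in PBS/BHI (7/2) to about 2 × 10^5 CFU/mL. About 10^5 CFU were exposed to CPP-PNA conjugates at 1–10 μM final, with 5 μM used in the isolate comparison; water was the mock. Incubation 6 h at 37°C, rotating at 7 rpm. Viable counts came from plating dilutions on THY agar, compared with the untreated control.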

gyrA mRNA = assay type: cell-based, Streptococcus pyogenes; conditions: 2 μM CPP-PNA, 6 h, 10^7 CFU/mL in THY; normalised to 5S RNA gene, 2^-ΔΔct; n = 3
[3] = test system: S. pyogenes strain 591 (M49); assay: G. mellonella infection model; assay type: in vivo, Galleria mellonella
Summary of the method: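 Wax moth larvae (150–200 mg) injected into the hemocoel, between the last two pro-leg pairs, with 1–3 × 10^6 CFU/larva. Inoculum was grown overnight in THY, washed twice and resuspended in 0.9% NaCl. Test compound (4 nmol/larva) injected 30 min post-infection; 0.9% NaCl served as mock. Survival recorded daily over 7 days.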

## KKKKKKKK [K8-anti-gyrA PNA]
[1]
  Clearance six hours following treatment: no clearance was achieved
[1]; 5 μM
  log CFU reduction: three
[1]; 10 μM
  log CFU reduction: four
[2]
  Antimicrobial effect in AP1: did not show any antimicrobial effect
gyrA mRNA
  gyrA mRNA level relative to mock-treated bacteria: 60%

## LLIILRRRIRKQAHAHSK [mVE-cadherin-anti-gyrA PNA]
[1]
  Reduction of CFU per milliliter: no reduction

## RXRRXRRXRRXRXB [(RXR)4XB-anti-gyrA scPNA]
[1]
  Reduction of bacterial counts by scPNA: significant reduction
  Reduction of bacterial counts by scPNAs in kill assay: did not lead to the reduction of bacterial counts

## RQIKIWFQNRRMKWKK [Ant-anti-gyrA PNA]
[1]
  Reduction of CFU per milliliter: no reduction

## RXRRXRRXRRXRXB [(RXR)4XB-anti-gyrA PNA]
[1]
  Clearance six hours following treatment: no clearance was achieved
[1]; 5 μM
  log CFU reduction: three
[1]; 10 μM
  log CFU reduction: four
gyrA mRNA
  gyrA mRNA level relative to mock-treated bacteria: 56%
[3]; 4 nmol/larva, 7 days
  Effect on larvae survival relative to the other active conjugates: lower compared with the other conjugates

## C[C@H]1COc2c(N3CCN(C)CC3)c(F)cc3c(=O)c(C(=O)O)cn1c23 [levofloxacin, reference compound]
[3]; 1 μg levofloxacin alone, untreated infected larvae 20%, n = 30 larvae per group
  Survival of infected larvae: 46%

## KKKKKKKK [K8-anti-gyrA scPNA]
[1]
  Reduction of bacterial counts by scPNA: significant reduction
  Reduction of bacterial counts by scPNAs in kill assay: did not lead to the reduction of bacterial counts

## Dansyl-G-C-ELALE LALEALEAALELA [ELA-anti-gyrA PNA]
[1]
  Reduction of CFU per milliliter: no reduction
